Measurements reported in ChEMBL document CHEMBL1122844, “Novel nonnarcotic analgesics with an improved therapeutic ratio. Structure-activity relationships of 8-(methylthio)- and 8-(acylthio)-1,2,3,4,5,6-hexahydro-2,6-methano-3-benzazocines” (J Med Chem, 1985).

How the values were obtained:
Mus musculus [1] = assay: Effective dose required to produce analgesic action in mice after peroral administration; format: functional; details: po
Summary of the method: (§1)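 Acetic acid writhing test in mice, 10 per group. Drug given sc or po; sc dosing simultaneous with ip 0.7% AcOH. Starting 15 min after AcOH, writhing observed for 5 min at 15-min intervals, four times in all. A mouse writhing more than once within 5 min counted as having no analgesic effect.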

Mus musculus [2] = assay: Percent analgesic activity in mice after subcutaneous administration at dose 10 mg/kg; format: functional; summary of the method: as §1
Mus musculus [3] = assay: Percent analgesic activity in mice after peroral administration at dose 20 mg/kg; format: functional; details: route oral; summary of the method: as §1
Mus musculus [4] = assay: Percent analgesic activity in mice after peroral administration at dose 10 mg/kg; format: functional; details: route oral; summary of the method: as §1
Opioid receptor = Opioid receptor (Rattus norvegicus, UniProt P33533+P34975+P33535); assay: Inhibitory activity against opiate receptor in rat using [3H]naloxone as radioligand
[5] = Ratio of ED50 with/without Naloxone (0.2 mg/kg) after simultaneous injection of drug; format: organism-based
Summary of the method: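 Mouse acetic acid writhing test (ip 0.7% AcOH, 10 mice/group, four 5-min observations at 15-min intervals; more than one writhe in 5 min = no analgesia). ED50 determined with drug alone and with naloxone 0.2 mg/kg injected simultaneously with the drug; value is ratio of ED50 with/without naloxone.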

Mus musculus [6] = assay: Percent analgesic activity in mice after subcutaneous administration; 20-30%; format: functional; summary of the method: as §1

SMILES	ED50 (Mus musculus [1])	also measured
COc1ccc(C(=O)Sc2ccc3c(c2)[C@]2(C)CCN(CCc4ccccc4)C(C3)[C@@H]2C)cc1	5.3 mg/kg	–
C[C@H]1C2Cc3ccc(SC(=O)C(C)(C)C)cc3[C@]1(C)CCN2CCc1ccccc1	5.2 mg/kg	–
C[C@H]1C2Cc3ccc(O)cc3[C@]1(C)CCN2C	0.46 mg/kg	–
CCOC(=O)Sc1ccc2c(c1)[C@]1(C)CCN(CCc3ccccc3)C(C2)[C@@H]1C	18.5 mg/kg	–
CC(C)=CCN1CC[C@@]2(C)c3cc(SC(=O)c4ccccc4)ccc3C[C@H]1[C@@H]2C	–	Analgesic activity (Mus musculus [2]): 20%
C[C@H]1C2Cc3ccc(SC(=O)c4ccccc4)cc3[C@]1(C)CCN2CCc1cccs1	–	Analgesic activity (Mus musculus [3]): 40%
CC(C)=CCN1CC[C@@]2(C)c3cc(SC(=O)C(C)(C)C)ccc3CC1[C@@H]2C	–	Analgesic activity (Mus musculus [4]): 50%
CC(C)=CCN1CC[C@@]2(C)c3cc(SC(=O)c4ccccc4)ccc3CC1[C@@H]2C	4 mg/kg	–
CC(=O)Sc1ccc2c(c1)[C@]1(C)CCN(C)C(C2)[C@@H]1C	4.5 mg/kg	–
C[C@H]1C2Cc3ccc(O)cc3[C@@]1(C)CCN2CCc1ccccc1	0.135 mg/kg	–
CC(C)=CCN1CC[C@]2(C)c3cc(O)ccc3C[C@H]1[C@H]2C [(+)-PENTAZOCINE]	1.6 mg/kg	Analgesic activity (Mus musculus [2]): 20%
C[C@H]1C2Cc3ccc(SC(=O)c4ccccc4)cc3[C@]1(C)CCN2CCc1ccccc1	1.7 mg/kg	–
C[C@H]1C2Cc3ccc(SC(=O)c4ccc(Cl)cc4)cc3[C@]1(C)CCN2CCc1ccccc1	–	Analgesic activity (Mus musculus [3]): 40%
C[C@H]1C2Cc3ccc(SC(=O)c4ccc(Cl)cc4)cc3[C@]1(C)CCN2C	2.8 mg/kg	–
C[C@H]1C2Cc3ccc(SC(=O)C(C)(C)C)cc3[C@]1(C)CCN2C	6.4 mg/kg	–
CC(C)=CCN1CC[C@@]2(C)c3cc(SC(=O)c4ccc(Cl)cc4)ccc3CC1[C@@H]2C	6 mg/kg	–

SMILES	ED50 (Mus musculus [1])	also measured
C[C@H]1C2Cc3ccc(SC(=O)c4ccccc4)cc3[C@]1(C)CCN2C	1.05 mg/kg	IC50 (Opioid receptor): 1530 nM; Ratio [5]: 1.7
C[C@H]1[C@H]2Cc3ccc(SC(=O)c4ccccc4)cc3[C@]1(C)CCN2C	1 mg/kg	–
CN1CC[C@]23c4c5ccc(O)c4O[C@H]2[C@@H](O)C=C[C@H]3[C@H]1C5 [MORPHINE]	0.52 mg/kg	–
C[C@H]1C2Cc3ccc(OC(=O)c4ccccc4)cc3[C@]1(C)CCN2C	1.7 mg/kg	IC50 (Opioid receptor): 107 nM; Ratio [5]: 6.4
C[C@H]1C2Cc3ccc(SC(=O)c4ccccc4)cc3[C@]1(C)CCN2Cc1ccccc1	–	Analgesic activity (Mus musculus [3]): 30%
CC(C)=CCN1CC[C@@]2(C)c3cc(OC(=O)c4ccccc4)ccc3CC1[C@@H]2C	2.6 mg/kg	–
CC(C)=CCN1CC[C@@]2(C)c3cc(O)ccc3C[C@@H]1[C@@H]2C	0.36 mg/kg	–
C[C@H]1C2Cc3ccc(O)cc3[C@]1(C)CCN2CCc1cccs1	0.071 mg/kg	–
C[C@H]1[C@@H]2Cc3ccc(O)cc3[C@]1(C)CCN2C [METAZOCINE]	–	Analgesic activity (Mus musculus [6]): 20%
CC(C)=CCN1CC[C@@]2(C)c3cc(SC(=O)c4ccccc4)ccc3C[C@@H]1[C@@H]2C	0.74 mg/kg	–
COc1ccc(C(=O)Sc2ccc3c(c2)[C@]2(C)CCN(CC=C(C)C)C(C3)[C@@H]2C)cc1	5.3 mg/kg	–
CCC(=O)Sc1ccc2c(c1)[C@]1(C)CCN(CCc3ccccc3)C(C2)[C@@H]1C	7 mg/kg	–
C[C@H]1[C@@H]2Cc3ccc(SC(=O)c4ccccc4)cc3[C@]1(C)CCN2C	–	Analgesic activity (Mus musculus [2]): 30%
C[C@H]1[C@H]2Cc3ccc(O)cc3[C@@]1(C)CCN2C	0.27 mg/kg	–
COc1ccc(C(=O)Sc2ccc3c(c2)[C@]2(C)CCN(C)C(C3)[C@@H]2C)cc1	4.8 mg/kg	–
